Published values of several laboratories.
Compare with care: the assays were run in different laboratories.
Read-out: enzyme activity
Action: inhibitor
ABL1: Tyrosine-protein kinase ABL1 (ABL1, Homo sapiens, UniProt P00519)
ABL1 G250E: Tyrosine-protein kinase ABL1 (ABL1, Homo sapiens, UniProt P00519, G250E)

SMILES | target | test | setting | inhibition
CS(=O)(=O)Nc1cccc(-c2csc(NC(=O)CSc3nc4nccnc4c(=O)n3CCc3ccccc3)n2)c1 | Tyrosine-protein kinase ABL1 (ABL1, Homo sapiens, UniProt P00519, E255K) |  | 10 µM | -2%
CN(C)C1CCN(CC#Cc2nn(C3CCCC3)c3nc(NCc4ccccc4)ncc23)C1 (stereo not shown) | ABL1 | FRET | 1 µM | 6%
C=CC(=O)Nc1cc(Nc2nccc(Nc3cc(Cl)c(F)cc3C(C)(C)O)n2)c(OC)cc1N1CC[C@@H](N(C)C)C1 | Tyrosine-protein kinase ABL1 (ABL1, Homo sapiens, UniProt P00519, T315I) |  | 1 µM | 18%
CNCc1ccc(-c2cc(-c3nc(-c4ccc(S(=O)(=O)C(C)C)cc4)cnc3N)on2)cc1 | ABL1 |  | 2 µM | 34%
COc1cc(-c2cc(-c3ccc(N4CCNCC4)cc3)cnc2N)cc(OC)c1OC | Tyrosine-protein kinase ABL1 (ABL1, Homo sapiens, UniProt P00519, Y253F) |  | 0.1 µM | 83%
CC/C(=N\NC(=O)NCc1cccc(O)c1)c1ccc(O)c(C)c1O | ABL1 |  | 0.1 µM | -0.9%
O=C(CSc1nc2nccnc2c(=O)n1CCc1ccccc1)Nc1nccs1 | ABL1 |  | 10 µM | 4%
CNC(=O)c1cc2c(Oc3ccc(NC(=O)C4(C(=O)Nc5ccc(F)cc5)CC4)cc3)ccnc2cc1OC | ABL1 | radiometric | 1 µM | 70%
CCOc1cc(-c2nncn2C)ccc1Nc1ncc2cc(C)nc(NCC(C)(C)C)c2n1 | ABL1 | FRET | 1 µM | < 15%
COc1cc2ncnc(Nc3ccc(Oc4ccccc4)c(C)c3C)c2cc1OC | ABL1 G250E |  | 1 µM | 4%
COc1cc2nccc(Oc3ccc(NC(=O)c4c5n(n(-c6ccc(F)cc6)c4=O)CCCC5)cc3)c2cc1OC | ABL1 |  | 0.1 µM | 26%
CNc1cccc2cc(C(=O)Nc3ccc(C(=O)O)cc3)c(=O)[nH]c12 | Tyrosine-protein kinase ABL1 (ABL1, Homo sapiens, UniProt P00519, H396P) |  | 10 µM | 1.9%
COc1cc2ncnc(Nc3ccc(Oc4ccccc4)cc3C)c2cc1OC | ABL1 G250E |  | 1 µM | 14%
